Reference: ChEMBL document CHEMBL1150387, “Development and experimental validation of a docking strategy for the generation of kinase-targeted libraries” (J Med Chem, 2008)

Tests used:
[1] = molecular target: Tyrosine-protein kinase ABL1 (Homo sapiens) (UniProt P00519); experiment: Inhibition of Abl at 10 uM by HTRF assay relative to control
Outline: (§1)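 HTRF kinase assay, one panel of kinases. Inhibitor stock 50 µM in 100% DMSO; tested at 10 µM. ATP and substrate at final levels near Km. Final buffer: 50 mM Hepes/NaOH pH 7.4, 40 µM Na3VO4, 0.005% Tween-20, 1 mM DTT, MnCl2 or MgCl2 at kinase-dependent levels. Started by adding ATP/substrate. Reaction run at room temperature, time varied by kinase. Detection mix in 50 mM Hepes pH 7.4, 0.1% BSA, 150 mM KF, incubated ≥1 h at room temperature. Activity expressed as % of uninhibited control; n=2.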

[2] = molecular target: T1, Tyrosine-protein kinase JAK3 (Homo sapiens) (UniProt P52333); experiment: Inhibition of JAK3 at 10 uM by HTRF assay relative to control; outline: as §1
T1 sequence (whole entry): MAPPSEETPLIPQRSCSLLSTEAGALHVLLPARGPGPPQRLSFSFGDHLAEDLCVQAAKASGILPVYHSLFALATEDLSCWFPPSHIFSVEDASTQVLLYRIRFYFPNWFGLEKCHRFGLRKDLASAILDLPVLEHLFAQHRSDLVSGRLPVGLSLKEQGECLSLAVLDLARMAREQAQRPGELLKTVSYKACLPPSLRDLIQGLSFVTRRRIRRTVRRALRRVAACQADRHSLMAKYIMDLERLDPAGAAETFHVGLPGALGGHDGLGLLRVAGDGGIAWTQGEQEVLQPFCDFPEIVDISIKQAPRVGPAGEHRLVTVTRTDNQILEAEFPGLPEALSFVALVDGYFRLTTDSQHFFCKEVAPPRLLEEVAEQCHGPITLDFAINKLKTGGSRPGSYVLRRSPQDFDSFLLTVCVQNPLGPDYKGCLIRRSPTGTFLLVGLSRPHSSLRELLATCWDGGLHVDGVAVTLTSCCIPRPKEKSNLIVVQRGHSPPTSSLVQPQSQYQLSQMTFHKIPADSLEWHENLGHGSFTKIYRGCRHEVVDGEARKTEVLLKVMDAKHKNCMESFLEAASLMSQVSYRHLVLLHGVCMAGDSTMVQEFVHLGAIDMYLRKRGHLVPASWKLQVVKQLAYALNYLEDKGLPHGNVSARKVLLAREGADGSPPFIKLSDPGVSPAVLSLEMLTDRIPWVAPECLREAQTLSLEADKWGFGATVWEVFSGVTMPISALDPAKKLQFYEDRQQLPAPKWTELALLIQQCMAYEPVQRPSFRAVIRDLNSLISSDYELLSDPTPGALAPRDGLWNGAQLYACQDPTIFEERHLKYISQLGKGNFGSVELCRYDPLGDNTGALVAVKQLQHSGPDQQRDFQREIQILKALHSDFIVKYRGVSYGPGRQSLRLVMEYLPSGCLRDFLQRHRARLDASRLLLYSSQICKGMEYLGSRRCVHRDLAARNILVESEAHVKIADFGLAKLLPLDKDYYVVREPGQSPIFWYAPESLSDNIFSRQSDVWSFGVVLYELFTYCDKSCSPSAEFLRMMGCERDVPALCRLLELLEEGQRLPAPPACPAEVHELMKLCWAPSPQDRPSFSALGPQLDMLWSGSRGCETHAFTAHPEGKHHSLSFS

[3] = molecular target: Focal adhesion kinase 1 (Homo sapiens) (UniProt Q05397); experiment: Inhibition of FAK at 10 uM by HTRF assay relative to control; outline: as §1
Sequence of Focal adhesion kinase 1 (Homo sapiens) (Q05397 2-1052 limits assumed): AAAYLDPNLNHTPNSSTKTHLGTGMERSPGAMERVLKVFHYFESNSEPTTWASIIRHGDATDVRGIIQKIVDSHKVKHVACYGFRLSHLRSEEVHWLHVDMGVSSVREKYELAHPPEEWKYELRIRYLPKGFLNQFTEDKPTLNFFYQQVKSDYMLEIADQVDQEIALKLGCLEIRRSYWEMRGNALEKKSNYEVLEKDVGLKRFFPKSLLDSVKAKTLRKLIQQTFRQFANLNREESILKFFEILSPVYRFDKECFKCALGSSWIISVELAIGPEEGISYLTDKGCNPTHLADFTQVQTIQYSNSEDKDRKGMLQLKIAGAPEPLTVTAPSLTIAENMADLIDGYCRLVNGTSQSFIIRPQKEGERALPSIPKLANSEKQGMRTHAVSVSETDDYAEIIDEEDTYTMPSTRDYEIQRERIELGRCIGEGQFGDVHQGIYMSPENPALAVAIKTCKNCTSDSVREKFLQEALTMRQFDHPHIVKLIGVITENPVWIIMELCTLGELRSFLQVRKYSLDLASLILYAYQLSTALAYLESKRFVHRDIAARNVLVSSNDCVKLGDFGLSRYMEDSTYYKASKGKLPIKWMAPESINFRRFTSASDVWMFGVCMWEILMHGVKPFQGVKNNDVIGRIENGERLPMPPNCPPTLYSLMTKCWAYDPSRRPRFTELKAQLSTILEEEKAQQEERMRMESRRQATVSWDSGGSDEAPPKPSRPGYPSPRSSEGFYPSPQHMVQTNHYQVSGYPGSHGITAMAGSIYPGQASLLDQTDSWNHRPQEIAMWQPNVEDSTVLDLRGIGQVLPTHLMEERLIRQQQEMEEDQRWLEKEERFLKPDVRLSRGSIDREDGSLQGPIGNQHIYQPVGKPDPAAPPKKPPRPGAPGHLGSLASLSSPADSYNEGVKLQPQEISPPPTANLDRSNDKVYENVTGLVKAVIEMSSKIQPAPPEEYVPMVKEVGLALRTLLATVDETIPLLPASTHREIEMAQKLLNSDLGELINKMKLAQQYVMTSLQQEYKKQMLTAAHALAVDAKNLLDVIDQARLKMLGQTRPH

[4] = molecular target: High affinity nerve growth factor receptor (Homo sapiens) (UniProt P04629); experiment: Inhibition of TrkA at 10 uM by HTRF assay relative to control; outline: as §1
Sequence of High affinity nerve growth factor receptor (Homo sapiens) (P04629 33-796 limits assumed): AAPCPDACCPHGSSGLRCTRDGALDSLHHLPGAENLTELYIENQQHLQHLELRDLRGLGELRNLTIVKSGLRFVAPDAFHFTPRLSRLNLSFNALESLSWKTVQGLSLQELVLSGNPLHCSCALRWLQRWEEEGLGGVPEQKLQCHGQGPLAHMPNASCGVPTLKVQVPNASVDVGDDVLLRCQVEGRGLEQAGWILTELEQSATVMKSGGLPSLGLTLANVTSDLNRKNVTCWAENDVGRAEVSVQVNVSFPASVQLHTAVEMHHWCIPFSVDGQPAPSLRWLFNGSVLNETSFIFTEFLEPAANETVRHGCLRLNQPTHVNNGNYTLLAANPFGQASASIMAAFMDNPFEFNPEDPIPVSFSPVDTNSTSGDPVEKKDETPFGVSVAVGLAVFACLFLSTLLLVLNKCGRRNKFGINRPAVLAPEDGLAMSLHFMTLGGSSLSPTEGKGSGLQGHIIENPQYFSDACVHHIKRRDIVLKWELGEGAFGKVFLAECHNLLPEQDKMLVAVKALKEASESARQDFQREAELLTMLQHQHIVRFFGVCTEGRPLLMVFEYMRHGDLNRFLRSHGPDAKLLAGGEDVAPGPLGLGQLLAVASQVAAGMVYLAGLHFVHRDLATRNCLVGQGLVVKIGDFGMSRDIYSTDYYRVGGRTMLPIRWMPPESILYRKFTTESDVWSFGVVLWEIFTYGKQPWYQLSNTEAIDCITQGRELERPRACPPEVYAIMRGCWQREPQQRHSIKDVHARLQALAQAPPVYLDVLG

[5] = molecular target: Tyrosine-protein kinase Lyn (Homo sapiens) (UniProt P07948); experiment: Inhibition of Lyn at 10 uM by HTRF assay relative to control; outline: as §1
Sequence of Tyrosine-protein kinase Lyn (Homo sapiens) (P07948 2-512 limits assumed): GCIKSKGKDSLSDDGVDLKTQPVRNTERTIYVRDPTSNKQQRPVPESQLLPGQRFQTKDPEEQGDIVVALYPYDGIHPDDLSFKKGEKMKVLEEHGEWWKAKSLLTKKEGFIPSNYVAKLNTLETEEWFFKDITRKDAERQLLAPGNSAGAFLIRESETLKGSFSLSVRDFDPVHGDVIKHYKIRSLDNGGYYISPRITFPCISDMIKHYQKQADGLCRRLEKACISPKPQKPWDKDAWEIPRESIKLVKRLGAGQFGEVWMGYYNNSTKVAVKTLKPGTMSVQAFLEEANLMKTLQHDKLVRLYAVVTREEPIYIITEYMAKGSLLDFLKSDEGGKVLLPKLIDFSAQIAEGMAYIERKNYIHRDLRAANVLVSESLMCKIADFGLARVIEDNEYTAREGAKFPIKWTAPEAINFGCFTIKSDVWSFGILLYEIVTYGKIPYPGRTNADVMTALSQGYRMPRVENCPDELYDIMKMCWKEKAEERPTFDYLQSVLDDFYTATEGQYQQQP

[6] = molecular target: T2, Calcium/calmodulin-dependent protein kinase type IV (Homo sapiens) (UniProt Q16566); experiment: Inhibition of CaMK4 at 10 uM by HTRF assay relative to control; outline: as §1
T2 sequence (whole entry): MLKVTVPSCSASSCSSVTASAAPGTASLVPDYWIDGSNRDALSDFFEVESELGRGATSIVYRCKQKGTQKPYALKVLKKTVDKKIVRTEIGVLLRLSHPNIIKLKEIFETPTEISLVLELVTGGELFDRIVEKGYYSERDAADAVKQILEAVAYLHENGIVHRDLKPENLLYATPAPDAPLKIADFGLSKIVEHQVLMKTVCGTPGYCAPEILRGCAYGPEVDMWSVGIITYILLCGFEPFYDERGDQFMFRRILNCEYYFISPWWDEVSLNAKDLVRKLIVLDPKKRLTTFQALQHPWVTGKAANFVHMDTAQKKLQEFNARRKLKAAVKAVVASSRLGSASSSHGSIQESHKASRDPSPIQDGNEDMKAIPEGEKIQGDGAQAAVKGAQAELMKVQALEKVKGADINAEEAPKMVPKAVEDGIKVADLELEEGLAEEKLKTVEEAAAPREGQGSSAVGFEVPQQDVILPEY

[7] = molecular target: MAP kinase-activated protein kinase 2 (Homo sapiens) (UniProt P49137); experiment: Inhibition of MAPKAPK2 at 10 uM by HTRF assay relative to control; outline: as §1
Sequence of MAP kinase-activated protein kinase 2 (Homo sapiens) (P49137 whole entry, looked up): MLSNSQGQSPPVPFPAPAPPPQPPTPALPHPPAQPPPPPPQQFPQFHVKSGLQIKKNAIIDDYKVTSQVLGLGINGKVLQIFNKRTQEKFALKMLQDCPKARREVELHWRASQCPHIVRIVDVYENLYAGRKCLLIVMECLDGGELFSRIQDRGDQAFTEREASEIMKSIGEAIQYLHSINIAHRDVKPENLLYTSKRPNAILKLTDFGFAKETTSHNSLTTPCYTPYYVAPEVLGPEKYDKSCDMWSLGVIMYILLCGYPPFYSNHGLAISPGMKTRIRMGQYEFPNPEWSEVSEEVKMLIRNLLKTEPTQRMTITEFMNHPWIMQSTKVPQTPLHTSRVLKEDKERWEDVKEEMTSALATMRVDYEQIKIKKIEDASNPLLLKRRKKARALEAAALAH

[8] = Inhibition of PKA at 10 uM by HTRF assay relative to control; outline: as §1
[9] = molecular target: Ribosomal protein S6 kinase beta-1 (Homo sapiens) (UniProt P23443); experiment: Inhibition of p70S6K at 10 uM by HTRF assay relative to control; outline: as §1
[10] = molecular target: Platelet-derived growth factor receptor beta (Homo sapiens) (UniProt P09619); experiment: Inhibition of PDGFRbeta at 10 uM by HTRF assay relative to control; outline: as §1
Sequence of Platelet-derived growth factor receptor beta (Homo sapiens) (P09619 whole entry): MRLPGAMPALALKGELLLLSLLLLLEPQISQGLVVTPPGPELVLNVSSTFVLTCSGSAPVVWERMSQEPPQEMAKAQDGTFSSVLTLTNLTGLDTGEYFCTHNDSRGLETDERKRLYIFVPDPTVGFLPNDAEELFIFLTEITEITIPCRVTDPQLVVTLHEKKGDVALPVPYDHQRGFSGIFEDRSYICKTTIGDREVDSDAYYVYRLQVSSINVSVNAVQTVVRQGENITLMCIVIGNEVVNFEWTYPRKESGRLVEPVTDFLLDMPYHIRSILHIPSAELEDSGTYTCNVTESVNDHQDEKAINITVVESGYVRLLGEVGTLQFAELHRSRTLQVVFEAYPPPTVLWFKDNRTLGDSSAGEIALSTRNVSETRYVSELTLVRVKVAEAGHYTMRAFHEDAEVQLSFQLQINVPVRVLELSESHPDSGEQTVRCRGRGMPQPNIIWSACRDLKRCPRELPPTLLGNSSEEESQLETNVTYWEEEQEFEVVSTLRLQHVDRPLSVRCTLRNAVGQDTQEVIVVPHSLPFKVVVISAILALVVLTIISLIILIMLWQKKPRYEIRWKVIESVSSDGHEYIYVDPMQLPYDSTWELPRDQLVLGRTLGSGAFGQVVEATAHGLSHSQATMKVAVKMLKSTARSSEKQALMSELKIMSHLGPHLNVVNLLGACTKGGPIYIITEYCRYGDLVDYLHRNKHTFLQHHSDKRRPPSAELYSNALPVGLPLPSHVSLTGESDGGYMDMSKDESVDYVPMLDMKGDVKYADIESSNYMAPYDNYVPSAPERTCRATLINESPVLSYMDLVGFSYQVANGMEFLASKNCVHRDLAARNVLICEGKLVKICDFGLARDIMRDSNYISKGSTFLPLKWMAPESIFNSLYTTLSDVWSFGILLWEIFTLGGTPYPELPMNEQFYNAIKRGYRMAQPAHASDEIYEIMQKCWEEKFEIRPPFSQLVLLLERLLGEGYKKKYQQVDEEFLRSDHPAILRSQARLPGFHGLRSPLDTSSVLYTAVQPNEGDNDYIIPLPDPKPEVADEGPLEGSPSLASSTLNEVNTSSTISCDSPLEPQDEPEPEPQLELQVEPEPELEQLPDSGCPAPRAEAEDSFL

[11] = molecular target: T3, Mitogen-activated protein kinase 12 (Homo sapiens) (UniProt P53778); experiment: Inhibition of p38-gamma at 10 uM by HTRF assay relative to control; outline: as §1
T3 sequence (whole entry): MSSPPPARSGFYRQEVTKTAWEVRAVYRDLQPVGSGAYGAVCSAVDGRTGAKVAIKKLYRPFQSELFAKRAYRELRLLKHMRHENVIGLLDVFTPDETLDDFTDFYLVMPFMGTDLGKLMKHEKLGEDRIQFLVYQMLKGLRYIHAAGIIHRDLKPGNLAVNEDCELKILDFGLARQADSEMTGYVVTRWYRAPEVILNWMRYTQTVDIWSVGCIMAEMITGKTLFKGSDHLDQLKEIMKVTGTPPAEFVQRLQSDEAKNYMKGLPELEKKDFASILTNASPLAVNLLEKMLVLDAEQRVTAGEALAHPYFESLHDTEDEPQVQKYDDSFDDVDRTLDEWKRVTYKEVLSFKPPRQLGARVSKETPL

Sequence of Tyrosine-protein kinase ABL1 (Homo sapiens) (P00519 whole entry): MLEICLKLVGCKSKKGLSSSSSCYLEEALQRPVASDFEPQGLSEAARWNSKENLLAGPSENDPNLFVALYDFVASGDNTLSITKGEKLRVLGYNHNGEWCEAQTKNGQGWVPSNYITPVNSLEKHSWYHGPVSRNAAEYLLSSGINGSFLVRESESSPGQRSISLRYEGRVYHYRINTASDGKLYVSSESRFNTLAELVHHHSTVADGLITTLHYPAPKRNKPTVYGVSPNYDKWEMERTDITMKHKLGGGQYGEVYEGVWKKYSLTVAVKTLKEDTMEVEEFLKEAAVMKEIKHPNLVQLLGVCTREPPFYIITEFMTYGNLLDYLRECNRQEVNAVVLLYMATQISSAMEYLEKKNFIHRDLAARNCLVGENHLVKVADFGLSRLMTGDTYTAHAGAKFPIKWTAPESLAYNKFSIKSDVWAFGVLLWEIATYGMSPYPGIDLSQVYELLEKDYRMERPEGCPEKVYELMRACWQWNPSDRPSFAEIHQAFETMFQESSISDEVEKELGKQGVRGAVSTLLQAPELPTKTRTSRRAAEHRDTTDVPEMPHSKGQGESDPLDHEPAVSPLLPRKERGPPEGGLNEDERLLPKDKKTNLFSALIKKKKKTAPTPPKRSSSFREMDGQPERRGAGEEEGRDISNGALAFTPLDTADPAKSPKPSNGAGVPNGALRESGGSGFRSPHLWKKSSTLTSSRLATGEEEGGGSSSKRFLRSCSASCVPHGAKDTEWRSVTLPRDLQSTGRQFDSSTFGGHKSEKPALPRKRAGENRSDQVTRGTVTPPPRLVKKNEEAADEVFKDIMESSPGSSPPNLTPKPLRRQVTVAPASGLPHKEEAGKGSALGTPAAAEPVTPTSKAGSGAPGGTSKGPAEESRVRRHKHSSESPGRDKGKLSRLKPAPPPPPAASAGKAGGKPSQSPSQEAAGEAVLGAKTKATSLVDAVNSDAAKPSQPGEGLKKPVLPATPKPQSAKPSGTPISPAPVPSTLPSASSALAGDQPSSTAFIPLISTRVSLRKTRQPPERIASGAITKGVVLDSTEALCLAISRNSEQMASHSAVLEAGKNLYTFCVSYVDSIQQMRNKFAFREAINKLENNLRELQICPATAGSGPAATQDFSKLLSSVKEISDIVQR

inhibition [1] [%]	inhibition [2] [%]	inhibition [3] [%]	inhibition [4] [%]	inhibition [5] [%]	inhibition [6] [%]	inhibition [7] [%]	inhibition [8] [%]	inhibition [9] [%]	inhibition [10] [%]	inhibition [11] [%]	Compound
8	7	0	7	0	0	3	0	3	4	0	CN(C)c1ccc(C(=O)N2CCN(c3ncnc4c3CN(Cc3ccccc3)CC4)CC2)c2ccccc12
49	7	6	10	14	0	0	0	9	23	1	Cc1cccc(N(C)c2cc(Nc3cccc(C(=O)N(C)CCc4ccccn4)c3)ncn2)c1
8	5	15	9	12	0	0	2	15	30	5	O=C(COc1ccccc1)N1CCN(c2nccc(Nc3ccc4ncsc4c3)n2)CC1
2	0	10	11	0	0	2	0	6	11	1	CN(CCCn1ccnc1)C(=O)[C@@H]1CCCN1c1nccc(Nc2ccccc2)n1
13	3	0	5	1	0	1	0	3	7	0	O=C(c1nc(SCc2ccc(Cl)cc2)n2ccccc12)N1CCN(c2ncnc3c2CN(Cc2ccccc2)CC3)CC1
6	0	5	8	2	0	3	0	3	7	3	Cc1cccc(N(C)c2cc(N3CCN(CC(=O)Nc4nc(-c5ccccc5)cs4)CC3)ncn2)c1
0	0	1	5	1	0	0	6	5	0	6	Nc1nc(Nc2ccccc2)cc(N2CCC(C(=O)NCCc3ccccn3)CC2)n1
1	0	0	10	1	0	0	5	14	6	0	Cc1cccc(Oc2ccnc(N3CCN(CC(=O)Nc4cccc5c4CCCC5)CC3)n2)c1
11	0	0	5	4	0	4	0	9	8	2	O=C(NC1Cc2ccccc2C1)c1cccc(Nc2ccnc(N3CCN(c4ccccc4)CC3)n2)c1
44	84	99	34	90	0	1	4	23	98	3	O=C(NC[C@@H]1CCCO1)c1cccc(Nc2nccc(Nc3ccc4ncsc4c3)n2)c1
0	0	4	6	13	0	4	0	13	5	2	CN(C)CC(C)(C)CNC(=O)[C@@H]1CCCN1c1nccc(Nc2ccccc2)n1

Further lines, the molecule ahead of its results:

Compound	inhibition [1] [%]	inhibition [2] [%]	inhibition [3] [%]	inhibition [4] [%]	inhibition [5] [%]	inhibition [6] [%]	inhibition [7] [%]	inhibition [8] [%]	inhibition [9] [%]	inhibition [10] [%]	inhibition [11] [%]
COc1cccc(Nc2cc(Nc3cccc(C(=O)NCCCn4ccnc4)c3)nc(N)n2)c1	25	11	10	7	2	0	0	13	14	7	17
COC(=O)C(CO)NC(=O)[C@@H]1CCCN1c1nccc(Oc2cccc(C)c2)n1 (stereo not given in full)	10	0	6	4	6	0	1	0	5	0	0
Nc1nc(N2CCOCC2)cc(N2CCC(C(=O)NCCc3ccc(O)cc3)CC2)n1	6	0	3	6	5	0	0	0	6	0	0
Cc1cccc(Oc2ccnc(N3CCC[C@H]3C(=O)NCc3cccnc3)n2)c1	7	0	0	4	6	0	0	0	16	11	0
Cc1cccc(Oc2ccnc(N3CCC[C@H]3C(=O)NCCCn3ccnc3)n2)c1	5	7	4	7	1	0	2	0	7	7	0
O=C(NCc1cccnc1)c1cccc(-c2ccc(Nc3ccc4ncsc4c3)nn2)c1	23	41	67	0	48	0	6	16	79	85	5
Cc1cccc(N(C)c2cc(Nc3cccc(C(=O)N(CC(C)C)CC(C)C)c3)ncn2)c1	10	0	1	9	2	0	0	2	11	9	2
Cc1ccc(CN2CCN(c3nccc(C(C#N)c4ccccn4)n3)CC2)cc1 (stereo not given)	5	10	3	5	3	0	0	0	11	14	0
Cc1cccc(CN2CCN(c3cc(N(C)c4cccc(C)c4)ncn3)CC2)c1	2	6	4	4	3	0	0	0	10	6	2
